The values below come from ChEMBL document CHEMBL3044755, “5-Methyl-1,2,3-thiadiazoles synthesized via ugi reaction and their fungicidal and antiviral activities” (J Agric Food Chem, 2010).

Holding throughout (format): functional
Assay [1] concerns Rhizoctonia solani. The assay is described as follows: Fungicidal activity against Rhizoctonia solani at 50 ug/ml by growth inhibition method. Conditions: read-out: GI. The procedure, abridged: (§1)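 Mycelial growth inhibition on potato dextrose agar. The panel covered Alternaria solani, Botrytis cinerea, Cercospora arachidicola, C. beticola, Colletotrichum lagenarium, Fusarium oxysporum, Gibberella zeae, Puccinia triticina, Phytophthora infestans, Physalospora piricola, Pellicularia sasakii and Rhizoctonia solani.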

Assay [2] relates to Puccinia triticina. The assay is described as follows: Fungicidal activity against Puccinia triticina at 50 ug/ml by growth inhibition method. The following applies: read-out: GI. The procedure, abridged:
as §1

Assay [3] deals with Thanatephorus cucumeris. The assay is described as follows: Fungicidal activity against Thanatephorus cucumeris at 50 ug/ml by growth inhibition method. The following applies: read-out: GI. The procedure, abridged:
as §1

For assay [4], the system named is Botryosphaeria berengeriana. The assay is described as follows: Fungicidal activity against Botryosphaeria berengeriana at 50 ug/ml by growth inhibition method. The following applies: read-out: GI. The procedure, abridged: as §1
Assay [5] has as its system Phytophthora infestans. The assay can be described thus: Fungicidal activity against Phytophthora infestans at 50 ug/ml by growth inhibition method. Conditions: read-out: GI. In short, it runs like this: as §1
Assay [6] deals with Fusarium graminearum. The assay can be described thus: Fungicidal activity against Fusarium graminearum at 50 ug/ml by growth inhibition method. Conditions: read-out: GI. The procedure, abridged:
as §1

The test system of assay [7] is Colletotrichum lagenaria. The assay is described as follows: Fungicidal activity against Colletotrichum lagenaria at 50 ug/ml by growth inhibition method. Conditions: read-out: GI. The procedure, abridged:
as §1

Assay [8] relates to Cercospora beticola. The assay can be described thus: Fungicidal activity against Cercospora beticola at 50 ug/ml by growth inhibition method. The following applies: read-out: GI. In short, it runs like this:
as §1

The test system of assay [9] is Mycosphaerella arachidis. The assay is described as follows: Fungicidal activity against Mycosphaerella arachidis at 50 ug/ml by growth inhibition method. The following applies: read-out: GI. In short, it runs like this: as §1
In assay [10] the test system is Alternaria solani. The assay is described as follows: Fungicidal activity against Alternaria solani at 50 ug/ml by growth inhibition method. Conditions: read-out: GI. In short, it runs like this: as §1
In assay [11] the test system is Tobacco mosaic virus. The assay is described as follows: In vitro antiviral activity against Tobacco mosaic virus (TMV) infected tobacco leaves at 100 ug/ml.
The test system of assay [12] is Tobacco mosaic virus. The assay can be described thus: In vitro antiviral activity against Tobacco mosaic virus (TMV) infected tobacco leaves at 500 ug/ml.

Structures are written as SMILES.

Consider `Cc1ccc(N(C(=O)c2nnsc2C)C(C(=O)NC2CCCCC2)c2ccccc2Cl)cc1F` (configuration not stated), for which the inhibition of growth at 50 µg/mL in assay [1] came out at 22%; in assay [2], 0%; in assay [3], 0%; in [4] it was 0%; in assay [5], 25%; in [6], 45%. Moreover, the inhibition of growth at 50 µg/mL in [7], in assay [8], in assay [9] and in [10] was 0% each time. The same compound registered an inhibition at 100 µg/mL in assay [11] of 16%. Besides, in [12], the inhibition at 500 µg/mL amounted to 53%.
Regarding `Cc1ccc(N(C(=O)c2nnsc2C)C(C(=O)NC(C)C)c2cccc([N+](=O)[O-])c2)cc1F` (configuration not stated), the inhibition of growth at 50 µg/mL was determined as 15% in assay [1]; 14% in [2]; 0% in assay [3]; 0% in assay [4]; 13% in assay [5]; 45% in assay [6]. Further, the inhibition of growth at 50 µg/mL in assay [7] came out at 29%; in assay [8], 25%; in assay [9], 27%; in assay [10] it was 13%. The inhibition at 100 µg/mL in [11] came to 4%. In assay [12], this compound yielded an inhibition at 500 µg/mL of 14%.
As to `Cc1ccc(N(C(=O)c2nnsc2C)C(C(=O)NC2CCCCC2)c2ccc([N+](=O)[O-])cc2)cc1F` (configuration not stated), the inhibition of growth at 50 µg/mL is 2% in assay [1]; 0% in [2]; 0% in assay [3]; 0% in assay [4]; 50% in assay [5]; 0% in [6]. For the same compound, the inhibition of growth at 50 µg/mL in assay [7] is 14%; in [8] it was 25%; in assay [9], 45%; in assay [10], 0%. This compound also yielded an inhibition at 100 µg/mL in assay [11] of 8%. The compound also gave an inhibition at 500 µg/mL in assay [12] of 70%.
On to `Cc1ccc(N(C(=O)c2nnsc2C)C(C(=O)NC(C)C)c2ccc(C(F)(F)F)cc2)cc1F` (configuration not stated), for which the inhibition of growth at 50 µg/mL in [1] was determined as 15%; in assay [2], 0%; in [3] it was 11%; in [4] it was 0%; in assay [5], 25%; in assay [6], 0%. Further, the inhibition of growth at 50 µg/mL came out at 0% in assay [7], 25% in assay [8], 0% in assay [9] and 0% in assay [10]. This compound returned an inhibition at 100 µg/mL in assay [11] of 14%. The inhibition at 500 µg/mL in [12] worked out at 45%.
For `Cc1ccc(N(C(=O)c2nnsc2C)C(C(=O)NC(C)C)c2ccccc2[N+](=O)[O-])cc1F` (configuration not stated), the inhibition of growth at 50 µg/mL in assay [1] was 2%; in assay [2], 0%; in assay [3] it was 39%; in [4], 19%; in [5], 0%; in assay [6] it was 27%. Further, the inhibition of growth at 50 µg/mL stood at 14% in [7], 25% in [8], 0% in assay [9] and 0% in assay [10]. Besides, 100 µg/mL produced 11% inhibition in assay [11]. This compound also came in with an inhibition at 500 µg/mL in assay [12] of 24%.
For the compound `Cc1ccc(N(C(=O)c2nnsc2C)C(C(=O)NC2CCCCC2)c2cccc(F)c2)cc1F` (configuration not stated), the inhibition of growth at 50 µg/mL was 2% in [1]; 0% in [2]; 11% in assay [3]; 8% in assay [4]; 44% in assay [5]; 9% in [6]. Moreover, the inhibition of growth at 50 µg/mL in [7] turned out to be 43%; in assay [8], 25%; in assay [9], 27%; in assay [10] it was 50%. The compound also displayed an inhibition at 100 µg/mL in [11] of 52%. Also, the inhibition at 500 µg/mL in [12] came to 30%.
For the compound `Cc1ccc(N(C(=O)c2nnsc2C)C(C(=O)NC(C)C)c2cccc(O)c2)cc1F` (configuration not stated), the inhibition of growth at 50 µg/mL in assay [1] is 2%; in assay [2] it was 0%; in assay [3], 0%; in assay [4] it was 0%; in [5], 38%; in [6], 0%. Besides, the inhibition of growth at 50 µg/mL in assay [7] worked out at 14%; in [8], 11%; in [9], 0%; in [10] it was 0%. The same compound came in with an inhibition at 100 µg/mL in assay [11] of 4%. In addition, at 500 µg/mL the inhibition in [12] was 20%.
Take `Cc1ccc(N(C(=O)c2nnsc2C)C(C(=O)NC(C)C)c2ccccc2C)cc1F` (configuration not stated): the inhibition of growth at 50 µg/mL is 22% in assay [1]; 0% in assay [2]; 0% in [3]; 0% in [4]; 31% in assay [5]; 27% in assay [6]. For the same compound, the inhibition of growth at 50 µg/mL in assay [7] came out at 50%; in [8], 0%; in assay [9], 36%; in [10], 56%. Also, in assay [11], the inhibition at 100 µg/mL is 36%. The inhibition at 500 µg/mL in assay [12] worked out at 55%.
`Cc1ccc(N(C(=O)c2nnsc2C)C(C(=O)NC(C)C)c2ccc(F)cc2)cc1F` (configuration not stated): the inhibition of growth at 50 µg/mL was determined as 22% in assay [1]; 0% in [2]; 0% in [3]; 0% in [4]; 0% in assay [5]; 27% in assay [6]. In addition, the inhibition of growth at 50 µg/mL in [7] was 0%; in [8], 25%; in assay [9], 0%; in assay [10], 0%. In assay [11], this compound had an inhibition at 100 µg/mL of 18%. The inhibition at 500 µg/mL in assay [12] stood at 51%.
As to `Cc1ccc(N(C(=O)c2nnsc2C)C(C(=O)NC(C)C)c2ccccc2)cc1F` (configuration not stated), the inhibition of growth at 50 µg/mL in assay [1] amounted to 2%; in assay [2], 0%; in [3] it was 0%; in assay [4] it was 0%; in [5], 38%; in [6], 27%. Also, the inhibition of growth at 50 µg/mL is 14% in [7], 0% in [8], 9% in assay [9] and 13% in assay [10]. Besides, in assay [11], at 100 µg/mL the inhibition was 5%. Also, the inhibition at 500 µg/mL in [12] amounted to 15%.
As for `Cc1ccc(N(C(=O)c2nnsc2C)C(C(=O)NC(C)C)c2cccc(Cl)c2)cc1F` (configuration not stated), the inhibition of growth at 50 µg/mL in [1] turned out to be 22%; in [2], 0%; in assay [3], 4%; in [4], 0%; in assay [5] it was 0%; in assay [6], 0%. For the same compound, the inhibition of growth at 50 µg/mL in assay [7] came out at 0%; in [8] it was 13%; in assay [9] it was 0%; in assay [10], 0%. In addition, at 100 µg/mL the inhibition in assay [11] was 32%. This compound also yielded an inhibition at 500 µg/mL in assay [12] of 66%.
